According to ChEMBL document CHEMBL1671680, “Pradimicin S, a highly soluble nonpeptidic small-size carbohydrate-binding antibiotic, is an anti-HIV drug lead for both microbicidal and systemic use” (Antimicrob Agents Chemother, 2010):
Calls of active or inactive are those of the source. The calls are words filed in the database; no cut-off is given here.

Columns and labels:
PBMC [1] = assay: Immunostimulatory activity against human PBMC assessed as IL-9 production at 22 uM after 72 hrs; type: functional, cell-based
How it was run: (§1)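 Unstimulated PBMCs and PHA-blasts from three donors, in three independent experiments, cultured with test compound at 20 μg/ml (21 or 22 μM). Supernatants collected after 72 h. The cytokine profile was read on a Bio-Plex 27-plex human cytokine bead immunoassay, using beads coupled to cytokine-specific monoclonal antibodies and run per the kit instructions.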

[2] = tested on: Human immunodeficiency virus 2; assay: Ratio of EC90 to EC50 for X4 tropic HIV-2 BV-5061 W infected in human PBMC
[3] = tested on: Human immunodeficiency virus 1; assay: Antiviral activity against HIV-1 3B infected in human HUT78 cells assessed as prevention of syncytium formation between persistently HIV-1 3B-infected HUT-78 cells and uninfected SupT1 cells compound preexposed at pH 4 after 3 to 4 days by ELISA; type: functional, organism-based; settings: SUP-T1
PBMC [4] = assay: Immunostimulatory activity against human PBMC assessed as suppression of IL-13 production at 21 uM after 72 hrs; type: functional; how it was run: as §1
[5] = tested on: Human immunodeficiency virus 1; assay: Ratio of EC90 to EC50 for X4 tropic HIV-1 3B infected in human PBMC; type: functional
How it was run: (§2)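 PBMCs from healthy donors were PHA-stimulated (2 μg/ml, 3 days, 37°C), then seeded at 0.5 × 10^6 per well with compound dilutions in RPMI 1640 with 10% FCS and IL-2 (25 U/ml). Virus was added at 250 pg p24 or p27/ml final. On day 12, supernatant HIV-1 p24 or HIV-2 p27 was measured by ELISA, giving EC50 and EC90.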

PBMC [6] = assay: Immunostimulatory activity against human PBMC assessed as RANTES production at 22 uM after 72 hrs; type: functional, cell-based; how it was run: as §1
PBMC [7] = assay: Immunostimulatory activity against human PBMC assessed as suppression of IL-9 production at 22 uM after 72 hrs; type: functional; how it was run: as §1
PBMC [8] = assay: Immunostimulatory activity against human PBMC assessed as IL-10 production at 22 uM after 72 hrs; type: functional, cell-based
PBMC [9] = assay: Immunostimulatory activity against human PBMC assessed as IL-4 production at 22 uM after 72 hrs; type: functional, cell-based; how it was run: as §1
[10] = tested on: Human immunodeficiency virus 1; assay: Binding affinity to HIV-1 3B gp120 after 6 mins by SPR analysis
[11] = tested on: Human immunodeficiency virus 1; assay: Antiviral activity against HIV-1 3B infected in human HUT78 cells assessed as prevention of syncytium formation between persistently HIV-1 3B-infected HUT-78 cells and uninfected SupT1 cells compound preexposed to high temperature after 3 to 4 days by ELISA; type: functional, organism-based; settings: SUP-T1
PBMC [12] = assay: Immunostimulatory activity against human PBMC assessed as IL-13 production at 21 uM after 72 hrs; type: functional, cell-based; how it was run: as §1
PBMC [13] = assay: Immunostimulatory activity against human PBMC assessed as IL-6 production at 21 uM after 72 hrs; type: functional, cell-based; how it was run: as §1
[14] = tested on: Human immunodeficiency virus 2; assay: Antiviral activity against HIV-2 ROD infected in human CEM cells assessed as inhibition of virus-induced cytopathicity after 3 to 4 days by microscopic analysis; type: functional, organism-based; settings: Human immunodeficiency virus 2, ISOLATE ROD, CCRF-CEM
How it was run: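 CEM cells (5 × 10^5/ml) infected at 100 CCID50/ml, mixed 1:1 with compound dilutions, incubated 3–4 days at 37°C; giant cells counted microscopically against untreated infected controls; EC50 is the concentration preventing syncytium formation by 50%.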

PBMC [15] = assay: Immunostimulatory activity against human PBMC assessed as IL-1ra production at 21 uM after 72 hrs; type: functional, cell-based; how it was run: as §1
PBMC [16] = assay: Immunostimulatory activity against human PBMC assessed as suppression of PDGF production at 22 uM after 72 hrs; type: functional
[17] = tested on: Human immunodeficiency virus 1; assay: Antiviral activity against X4 tropic HIV-1 3B infected in human Raji cells expressing DC-SIGN gene assessed as inhibition of virus capture by Raji cells after 60 mins by ELISA; type: functional, organism-based; settings: Human immunodeficiency virus 1, 3B, 1 h
PBMC [18] = assay: Immunostimulatory activity against human PBMC assessed as GM-CSF production at 21 uM after 72 hrs; type: functional, cell-based
How it was run: (§3)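 PBMCs and PHA blasts from three donors (three independent experiments) cultured with 21 μM compound; supernatants collected at 72 h; cytokines quantified with the Bio-Plex human 27-plex bead immunoassay.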

[19] = tested on: Human immunodeficiency virus 1; assay: Ratio of EC90 to EC50 for R5 tropic HIV-1 clade G isolate BCF-DIOUM infected in human PBMC; type: functional; how it was run: as §2
PBMC [20] = assay: Immunostimulatory activity against human PBMC assessed as IL-1ra production at 22 uM after 72 hrs; type: functional, cell-based; how it was run: as §1
[21] = Cytotoxicity against human thymidine kinase-negative OST cells after 3 to 4 days; type: cell-based
[22] = tested on: Human immunodeficiency virus 1; assay: Antiviral activity against R5 tropic HIV-1 clade A isolate UG273 infected in human PBMC assessed as inhibition of viral replication […] by ELISA; type: functional, organism-based; settings: Human immunodeficiency virus 1, clade A isolate UG273
How it was run: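 PBMCs from healthy donors were stimulated with PHA (2 μg/ml) for 3 days, then seeded at 0.5 × 10^6 cells/well in RPMI 1640 with 10% FCS, IL-2 (25 U/ml) and compound. Virus was added at a final 250 pg p24/ml. Supernatant was taken at day 12 for p24 antigen ELISA.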

PBMC [23] = assay: Immunostimulatory activity against human PBMC assessed as MCP-1 production at 21 uM after 72 hrs; type: functional, cell-based; how it was run: as §1
PBMC [24] = assay: Immunostimulatory activity against human PBMC assessed as IP-10 production at 22 uM after 72 hrs; type: functional, cell-based; how it was run: as §1
PBMC [25] = assay: Immunostimulatory activity against human PBMC assessed as IP-10 production at 21 uM after 72 hrs; type: functional, cell-based; how it was run: as §1
[26] = Cytotoxicity against human CEM cells after 7 days by trypan blue staining; type: cell-based, CCRF-CEM
[27] = Antiviral activity against SIV mac251 infected in human Raji cells expressing DC-SIGN gene assessed as inhibition of virus capture by Raji cells after 60 mins by ELISA; type: functional, cell-based, Simian immunodeficiency virus - mac; settings: Simian immunodeficiency virus, 251, Raji, 1 h
PBMC [28] = assay: Immunostimulatory activity against human PBMC assessed as IL-15 production at 21 uM after 72 hrs; type: functional, cell-based; how it was run: as §1
PBMC [29] = assay: Immunostimulatory activity against human PBMC assessed as PDGF production at 22 uM after 72 hrs; type: functional, cell-based; how it was run: as §1
[30] = tested on: Human immunodeficiency virus 1; assay: Antiviral activity against compound pretreated X4 tropic HIV-1 3B infected in human Raji cells expressing DC-SIGN gene assessed as prevention of syncytium formation between persistently HIV-1 3B-infected Raji cells and uninfected human C8166 cells after 42 hrs by microscopic analysis; type: functional, organism-based; settings: Human immunodeficiency virus 1, 3B
How it was run: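 Compound-pretreated virus captured by Raji/DC-SIGN cells for 60 min at 37°C, washed, then 200 μl mixed with 2 × 10^5 C8166 cells (further 5-fold dilution) and incubated 36–48 h at 37°C; syncytium formation scored microscopically.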

PBMC [31] = assay: Immunostimulatory activity against human PBMC assessed as IL-12 production at 21 uM after 72 hrs; type: functional, cell-based; how it was run: as §1
PBMC [32] = assay: Immunostimulatory activity against human PBMC assessed as suppression of IL-15 production at 21 uM after 72 hrs; type: functional; how it was run: as §1
PBMC [33] = assay: Immunostimulatory activity against human PBMC assessed as VEGF production at 21 uM after 72 hrs; type: functional, cell-based; how it was run: as §1
PBMC [34] = assay: Immunostimulatory activity against human PBMC assessed as G-CSF production at 21 uM after 72 hrs; type: functional, cell-based; how it was run: as §3

CN[C@@H]1[C@H](O[C@@H]2OC[C@@H](O)[C@H](O)[C@H]2O)[C@@H](O)[C@H](O[C@H]2c3cc(C)c(C(=O)N[C@H](C)C(=O)O)c(O)c3-c3c(cc4c(c3O)C(=O)c3cc(OC)cc(O)c3C4=O)[C@@H]2O)O[C@@H]1C [PRADIMICIN A]
Activity (PBMC [1]): inactive
Ratio [2]: 2
Activity [3]: Active
fold change (FC) (PBMC [4]): 2
Ratio [5]: 2
Activity (PBMC [6]): inactive
fold change (FC) (PBMC [7]): 2
Activity (PBMC [8]): inactive
Activity (PBMC [9]): inactive
Activity [10]: inactive
Activity [11]: Active
Activity (PBMC [12]): inactive
Activity (PBMC [13]): inactive
EC50 [14]: 5.2 µM
Activity (PBMC [15]): inactive
fold change (FC) (PBMC [16]): 2
IC50 [17]: 3.5 µM
Activity (PBMC [18]): inactive
Ratio [19]: 2
Activity (PBMC [20]): inactive
CC50 [21]: > 50 µM
EC50 [22]: 5.9 µM
Activity (PBMC [23]): inactive
Activity (PBMC [24]): inactive
Activity (PBMC [25]): inactive
CC50 at 168 h [26]: > 100 µM
IC50 [27]: 16 µM
Activity (PBMC [28]): inactive
Activity (PBMC [29]): inactive
EC50 [30]: 3.4 µM
Activity (PBMC [31]): inactive
fold change (FC) (PBMC [32]): 2
Activity (PBMC [33]): inactive
Activity (PBMC [34]): inactive

CN[C@@H]1[C@H](O[C@@H]2O[C@H](CO)[C@@H](O)[C@H](OS(=O)(=O)O)[C@H]2O)[C@@H](O)[C@H](O[C@H]2c3cc(C)c(C(=O)N[C@H](C)C(=O)O)c(O)c3-c3c(cc4c(c3O)C(=O)c3cc(OC)cc(O)c3C4=O)[C@@H]2O)O[C@@H]1C [PRADIMICIN S]
Activity (PBMC [1]): inactive
Ratio [2]: 2
Activity [3]: Active
fold change (FC) (PBMC [4]): 2
Ratio [5]: 2
Activity (PBMC [6]): inactive
fold change (FC) (PBMC [7]): 2
Activity (PBMC [8]): inactive
Activity (PBMC [9]): inactive
Activity [10]: inactive
Activity [11]: Active
Activity (PBMC [12]): inactive
Activity (PBMC [13]): inactive
EC50 [14]: 9.6 µM
Activity (PBMC [15]): inactive
fold change (FC) (PBMC [16]): 2
IC50 [17]: 11 µM
Activity (PBMC [18]): inactive
Ratio [19]: 2
Activity (PBMC [20]): inactive
CC50 [21]: > 230 µM
EC50 [22]: 15 µM
Activity (PBMC [23]): inactive
Activity (PBMC [24]): inactive
Activity (PBMC [25]): inactive
CC50 at 168 h [26]: > 100 µM
IC50 [27]: 16 µM
Activity (PBMC [28]): inactive
Activity (PBMC [29]): inactive
EC50 [30]: 7.1 µM
Activity (PBMC [31]): inactive
fold change (FC) (PBMC [32]): 2
Activity (PBMC [33]): inactive
Activity (PBMC [34]): inactive
